pIC50, pKi: −log10 of the molar value. Active and inactive are the calls of the source. The calls are words filed in the database; no cut-off is given here.
How the values were obtained:
[1] = target: T1, Adenosine receptor A1 (Homo sapiens) (UniProt P30542); experiment: Displacement of [3H]R-PIA from recombinant human A1AR expressed in HEK293 cell membranes at 10 uM measured after 60 mins by liquid scintillation counting method relative to control
T1 sequence (whole entry): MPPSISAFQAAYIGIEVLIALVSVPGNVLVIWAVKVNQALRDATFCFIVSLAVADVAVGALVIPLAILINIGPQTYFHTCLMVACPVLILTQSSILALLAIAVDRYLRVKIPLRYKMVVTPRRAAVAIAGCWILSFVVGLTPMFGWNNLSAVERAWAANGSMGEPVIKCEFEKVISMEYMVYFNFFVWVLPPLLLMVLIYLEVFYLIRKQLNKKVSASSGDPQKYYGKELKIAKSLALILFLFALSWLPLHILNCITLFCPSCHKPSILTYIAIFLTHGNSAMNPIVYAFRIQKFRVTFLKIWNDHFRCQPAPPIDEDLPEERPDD

[2] = target: T2, Adenosine receptor A1 (Mus musculus, UniProt Q60612); experiment: Displacement of [3H]R-PIA from recombinant mouse A1AR expressed in HEK293 cell membranes measured after 60 mins by liquid scintillation counting method
T2 sequence (Q60612 whole entry): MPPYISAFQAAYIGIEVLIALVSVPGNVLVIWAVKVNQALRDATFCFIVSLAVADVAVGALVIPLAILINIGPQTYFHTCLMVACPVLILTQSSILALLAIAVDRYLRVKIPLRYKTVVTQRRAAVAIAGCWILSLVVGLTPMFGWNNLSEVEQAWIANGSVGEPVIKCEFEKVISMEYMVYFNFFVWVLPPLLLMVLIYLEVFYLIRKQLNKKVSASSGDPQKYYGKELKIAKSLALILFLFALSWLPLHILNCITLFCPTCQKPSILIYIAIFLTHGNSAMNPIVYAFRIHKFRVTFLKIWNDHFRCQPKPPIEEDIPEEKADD

[3] = target: Adenosine receptor A2a (Homo sapiens, UniProt P29274); experiment: Displacement of [3H]CGS21680 from recombinant human A2AAR expressed in HEK293 cell membranes at 10 uM measured after 60 mins by liquid scintillation counting method relative to control
[4] = target: T3, Adenosine receptor A3 (Mus musculus) (UniProt Q61618); experiment: Partial agonist activity at recombinant mouse A3AR expressed in HEK293 cell membranes assessed as stimulation of [35S]GTPgammaS binding measured after 2 hrs in presence of A2BAR blocker PSB-603 by liquid scintillation counting analysis relative to adenosine-5'-Nethyluronamide; format: functional
T3 sequence (whole entry): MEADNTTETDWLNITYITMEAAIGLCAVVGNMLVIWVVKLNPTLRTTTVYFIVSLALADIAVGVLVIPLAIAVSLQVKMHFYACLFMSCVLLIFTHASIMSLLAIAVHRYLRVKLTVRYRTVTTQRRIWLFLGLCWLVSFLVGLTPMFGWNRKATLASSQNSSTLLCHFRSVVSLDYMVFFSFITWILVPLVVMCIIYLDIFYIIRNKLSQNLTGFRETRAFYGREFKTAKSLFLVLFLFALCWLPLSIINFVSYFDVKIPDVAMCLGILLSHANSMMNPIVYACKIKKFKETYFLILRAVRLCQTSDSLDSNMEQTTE

[5] = target: T4, Adenosine receptor A3 (Homo sapiens) (UniProt P0DMS8); experiment: Partial agonist activity at recombinant human A3AR expressed in HEK293 cells assessed as inhibition of forskolin-stimulated cAMP accumulation by measuring residual cAMP level measured after 30 mins in presence of A2BAR blocker PSB-603 by Glo-sensor assay relative to control; format: functional, cell-based
T4 sequence (whole entry): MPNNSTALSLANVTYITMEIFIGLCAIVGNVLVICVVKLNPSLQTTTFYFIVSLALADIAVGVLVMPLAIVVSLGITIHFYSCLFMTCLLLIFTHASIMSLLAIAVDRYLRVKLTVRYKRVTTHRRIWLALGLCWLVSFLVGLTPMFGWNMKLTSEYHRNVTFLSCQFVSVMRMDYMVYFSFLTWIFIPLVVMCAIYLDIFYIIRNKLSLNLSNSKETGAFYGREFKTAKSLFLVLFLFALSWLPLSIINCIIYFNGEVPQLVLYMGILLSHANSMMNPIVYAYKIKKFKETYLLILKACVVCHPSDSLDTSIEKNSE

[6] = target: T4, Adenosine receptor A3 (Homo sapiens); experiment: Partial agonist activity at recombinant human A3AR expressed in HEK293 cells assessed as inhibition of forskolin-stimulated cAMP accumulation at 10 uM measured after 30 mins in presence of A2BAR blocker PSB-603 by Glo-sensor assay relative to Cl-IB-MECA; format: functional, cell-based
[7] = target: Sigma non-opioid intracellular receptor 1 (Homo sapiens, UniProt Q99720); experiment: Displacement of [3H]-Pentazocine from sigma 1 receptor (unknown origin) measured after 90 mins by microbeta counting analysis
[8] = target: Sigma intracellular receptor 2 (Homo sapiens, UniProt Q5BJF2); experiment: Displacement of [3H]-DTG from sigma 2 receptor (unknown origin) measured after 90 mins by microbeta counting analysis
[9] = target: Translocator protein (Homo sapiens, UniProt P30536); experiment: Inhibition of TSPO (unknown origin)
[10] = target: T5, Cytochrome P450 1A2 (Homo sapiens, UniProt P05177); experiment: Inhibition of CYP1A2 (unknown origin)
T5 sequence (P05177 whole entry): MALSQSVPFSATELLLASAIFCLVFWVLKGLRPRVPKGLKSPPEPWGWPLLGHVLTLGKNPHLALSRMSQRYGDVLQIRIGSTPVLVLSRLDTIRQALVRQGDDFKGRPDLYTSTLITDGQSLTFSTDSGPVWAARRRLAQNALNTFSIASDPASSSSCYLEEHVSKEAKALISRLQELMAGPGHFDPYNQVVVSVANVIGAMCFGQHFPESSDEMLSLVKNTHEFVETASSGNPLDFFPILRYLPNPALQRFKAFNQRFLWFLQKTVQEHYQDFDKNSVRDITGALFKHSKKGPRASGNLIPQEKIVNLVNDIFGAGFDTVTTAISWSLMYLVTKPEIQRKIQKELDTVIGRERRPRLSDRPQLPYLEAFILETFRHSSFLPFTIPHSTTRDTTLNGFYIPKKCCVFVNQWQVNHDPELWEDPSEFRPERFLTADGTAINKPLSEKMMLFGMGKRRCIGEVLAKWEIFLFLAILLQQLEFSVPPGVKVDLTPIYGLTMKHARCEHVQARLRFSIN

[11] = target: Cytochrome P450 2C9 (Homo sapiens, UniProt P11712); experiment: Inhibition of CYP2C9 (unknown origin) using tolbutamide as substrate
[12] = target: Cytochrome P450 2C19 (Homo sapiens, UniProt P33261); experiment: Inhibition of CYP2C19 (unknown origin)
[13] = target: Cytochrome P450 2D6 (Homo sapiens, UniProt P10635); experiment: Inhibition of CYP2D6 (unknown origin) using dextromethorphan as substrate
[14] = target: Cytochrome P450 3A4 (Homo sapiens, UniProt P08684); experiment: Inhibition of CYP3A4 (unknown origin) using midazolam as substrate
[15] = Half life in Wistar rat at 3 mg/kg, po; format: ADME, organism-based; details: in vivo
[16] = Half life in Wistar rat at 10 mg/kg, po; format: ADME, organism-based; details: in vivo
[17] = system: Mus musculus; experiment: In vivo agonist activity at A3AR in C57BL/6J mouse assessed as reduction in core body temperature at 10 mg/kg, ip measured up to 2 hrs by telemetric method; format: functional, organism-based
How it was run: (§1)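 Male C57BL/6J wild-type mice, plus A3AR-knockout (ADORA3−/−) mice at 10 mg/kg, given test agent or vehicle i.p. Core body temperature (Tb) was followed over time. N=4 to 12 per group. Groups were compared by two-tailed t-test, paired or unpaired as appropriate.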

[18] = system: Mus musculus; experiment: Induction of hypothermia in A3AR knock out C57BL/6J mouse at 10 mg/kg, ip measured up to 2 hrs by telemetric method; format: functional, organism-based; how it was run: as §1
[19] = system: Mus musculus; experiment: In vivo agonist activity at A3AR in C57BL/6J mouse assessed as reduction in core body temperature at 3 mg/kg, ip measured up to 2 hrs by telemetric method; format: functional, organism-based; how it was run: as §1
[20] = system: Mus musculus; experiment: In vivo antagonist activity at A3AR in C57BL/6J mouse assessed as inhibition of MRS5698-induced hypothermia at 3 to 10 mg/kg, ip pretreated for 15 mins followed by MRS5698 addition and measured up to 2 hrs by telemetric method; format: functional, organism-based
[21] = in vivo; details: Wistar, rat, po, 3 mg/kg
[22] = in vivo; details: Wistar, rat, po, 10 mg/kg

Sequence of Cytochrome P450 2D6 (P10635 whole entry): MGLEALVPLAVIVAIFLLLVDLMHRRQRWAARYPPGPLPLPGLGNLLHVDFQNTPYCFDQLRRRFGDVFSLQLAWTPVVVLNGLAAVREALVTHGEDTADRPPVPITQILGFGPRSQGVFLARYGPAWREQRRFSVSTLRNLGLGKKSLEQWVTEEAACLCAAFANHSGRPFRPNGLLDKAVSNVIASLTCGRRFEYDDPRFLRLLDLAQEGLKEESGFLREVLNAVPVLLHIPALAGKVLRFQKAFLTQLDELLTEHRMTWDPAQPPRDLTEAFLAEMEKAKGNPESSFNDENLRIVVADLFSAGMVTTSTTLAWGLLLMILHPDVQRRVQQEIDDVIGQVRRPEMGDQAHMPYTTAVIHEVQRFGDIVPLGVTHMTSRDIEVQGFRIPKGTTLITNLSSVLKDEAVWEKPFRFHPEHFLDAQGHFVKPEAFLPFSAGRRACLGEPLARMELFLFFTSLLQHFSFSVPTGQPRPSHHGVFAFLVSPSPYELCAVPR
Sequence of Cytochrome P450 2C9 (P11712 whole entry): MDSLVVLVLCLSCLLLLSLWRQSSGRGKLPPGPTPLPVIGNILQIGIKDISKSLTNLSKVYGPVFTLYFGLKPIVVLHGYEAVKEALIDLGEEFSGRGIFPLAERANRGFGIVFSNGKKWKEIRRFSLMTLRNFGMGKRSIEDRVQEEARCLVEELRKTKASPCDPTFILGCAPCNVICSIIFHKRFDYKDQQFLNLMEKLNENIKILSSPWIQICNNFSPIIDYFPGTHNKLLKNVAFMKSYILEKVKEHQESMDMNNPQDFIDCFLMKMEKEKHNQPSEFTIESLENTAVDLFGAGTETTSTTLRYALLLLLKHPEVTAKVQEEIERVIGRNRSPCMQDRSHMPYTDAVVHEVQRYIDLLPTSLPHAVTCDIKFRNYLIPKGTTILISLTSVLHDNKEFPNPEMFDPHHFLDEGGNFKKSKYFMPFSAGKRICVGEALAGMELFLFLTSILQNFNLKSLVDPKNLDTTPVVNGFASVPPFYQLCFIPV
Sequence of Adenosine receptor A2a (P29274 whole entry): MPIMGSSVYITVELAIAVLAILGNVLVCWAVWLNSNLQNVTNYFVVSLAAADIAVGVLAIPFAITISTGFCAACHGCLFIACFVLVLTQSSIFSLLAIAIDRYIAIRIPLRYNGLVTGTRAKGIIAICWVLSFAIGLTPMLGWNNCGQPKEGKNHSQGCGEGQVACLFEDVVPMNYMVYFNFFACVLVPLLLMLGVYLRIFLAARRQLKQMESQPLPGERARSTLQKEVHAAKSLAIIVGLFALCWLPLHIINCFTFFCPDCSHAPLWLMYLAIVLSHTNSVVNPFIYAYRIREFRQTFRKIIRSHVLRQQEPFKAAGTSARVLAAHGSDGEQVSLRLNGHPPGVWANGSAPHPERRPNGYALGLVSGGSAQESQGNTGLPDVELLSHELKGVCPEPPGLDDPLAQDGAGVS
Sequence of Sigma intracellular receptor 2 (Q5BJF2 whole entry): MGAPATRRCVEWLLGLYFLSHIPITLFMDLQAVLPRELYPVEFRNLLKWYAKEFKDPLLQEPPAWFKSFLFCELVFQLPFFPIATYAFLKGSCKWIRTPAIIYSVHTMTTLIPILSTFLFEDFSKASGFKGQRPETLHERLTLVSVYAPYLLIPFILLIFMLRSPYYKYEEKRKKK
Sequence of Cytochrome P450 2C19 (P33261 whole entry): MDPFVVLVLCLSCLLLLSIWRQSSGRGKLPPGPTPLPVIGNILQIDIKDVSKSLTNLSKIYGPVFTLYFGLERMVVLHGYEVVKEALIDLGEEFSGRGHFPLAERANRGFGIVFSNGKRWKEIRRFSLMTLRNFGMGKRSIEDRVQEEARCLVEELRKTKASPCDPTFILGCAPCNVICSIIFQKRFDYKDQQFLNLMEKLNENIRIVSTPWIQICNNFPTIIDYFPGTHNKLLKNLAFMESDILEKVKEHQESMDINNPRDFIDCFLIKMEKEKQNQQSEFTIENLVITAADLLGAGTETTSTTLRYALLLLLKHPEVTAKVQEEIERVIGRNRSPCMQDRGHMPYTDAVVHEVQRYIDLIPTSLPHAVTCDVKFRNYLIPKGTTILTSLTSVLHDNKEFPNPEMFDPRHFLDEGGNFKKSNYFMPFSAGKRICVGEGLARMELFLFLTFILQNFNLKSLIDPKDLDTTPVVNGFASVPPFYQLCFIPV
Sequence of Sigma non-opioid intracellular receptor 1 (Q99720 whole entry): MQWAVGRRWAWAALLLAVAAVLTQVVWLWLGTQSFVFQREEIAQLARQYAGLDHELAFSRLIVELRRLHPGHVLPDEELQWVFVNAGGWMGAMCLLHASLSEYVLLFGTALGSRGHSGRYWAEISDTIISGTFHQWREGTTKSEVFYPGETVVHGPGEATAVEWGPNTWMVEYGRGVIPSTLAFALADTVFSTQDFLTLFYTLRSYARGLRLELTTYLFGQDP
Sequence of Translocator protein (P30536 whole entry): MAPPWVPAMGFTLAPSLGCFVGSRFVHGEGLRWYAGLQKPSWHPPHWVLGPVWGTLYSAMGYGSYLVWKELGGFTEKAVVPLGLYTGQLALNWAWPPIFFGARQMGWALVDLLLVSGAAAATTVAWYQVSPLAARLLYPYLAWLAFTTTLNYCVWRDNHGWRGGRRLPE
Sequence of Cytochrome P450 3A4 (P08684 whole entry): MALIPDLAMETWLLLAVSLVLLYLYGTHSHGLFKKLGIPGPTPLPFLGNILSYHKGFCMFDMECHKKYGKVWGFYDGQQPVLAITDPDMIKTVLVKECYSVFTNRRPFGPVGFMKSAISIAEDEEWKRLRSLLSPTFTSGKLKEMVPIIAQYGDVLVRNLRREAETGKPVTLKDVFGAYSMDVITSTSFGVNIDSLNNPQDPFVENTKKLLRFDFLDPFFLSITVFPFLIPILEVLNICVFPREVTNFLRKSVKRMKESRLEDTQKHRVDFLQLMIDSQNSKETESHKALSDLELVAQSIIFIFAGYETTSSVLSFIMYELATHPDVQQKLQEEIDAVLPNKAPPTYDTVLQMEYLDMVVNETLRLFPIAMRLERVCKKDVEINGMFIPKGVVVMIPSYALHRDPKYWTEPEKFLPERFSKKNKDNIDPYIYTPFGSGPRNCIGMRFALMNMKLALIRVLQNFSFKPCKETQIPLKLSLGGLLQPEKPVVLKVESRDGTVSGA

With `COc1cc(CCNc2nc(C#Cc3ccccc3)nc3c2ncn3[C@H]2[C@H](O)[C@H](O)[C@@H]3C[C@@H]32)ccc1O` the inhibition [1] was 33%, the pKi [2] was 6.23 and the inhibition [3] was 39%. For the same molecule, the Emax [4] was 16%, the Emax [5] was 75.5% and the Emax [6] was 31%. For the same molecule, the pKi [7] was 5.45, the pKi [8] was 5.70 and the pKi [9] was 5.65. For the same molecule, the pIC50 [10] was 5.54, the pIC50 [11] was 4.84 and the pIC50 [12] was < 4.52. The pIC50 [13] was < 4.52, the pIC50 [14] was 5.65 and the half-life [15] was 27.4 min. The half-life [16] was 29.4 min, the Activity [17] was “Active” and the Activity [18] was “inactive”. The Activity [19] was “Active”, the inhibition [20] was “inactive” and the bioavailability [21] was 1.5%. For the same molecule, the bioavailability [22] was 3.5%.

Reference: ChEMBL document CHEMBL4402597, “Truncated (N)-Methanocarba Nucleosides as Partial Agonists at Mouse and Human A3 Adenosine Receptors: Affinity Enhancement by N6-(2-Phenylethyl) Substitution” (J Med Chem, 2020)
